Measurements from ChEMBL document CHEMBL1155238, “Synthesis and antimycobacterial activity of N'-[(E)-(monosubstituted-benzylidene)]-2-pyrazinecarbohydrazide derivatives” (Eur J Med Chem, 2009).
Converted amounts (≈) assume the structure as drawn.

Columns and labels:
[1] = Cytotoxicity against mouse J774 cells assessed as cell viability at 50 ug/ml after 48 hrs by MTT assay; type: cell-based; details: read-out: Activity
[2] = Cytotoxicity against mouse J774 cells assessed as cell viability at 100 ug/ml after 48 hrs by MTT assay; type: cell-based; details: read-out: Activity
Method in brief: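 Uninfected J774 macrophages seeded at 2.5 × 10^6 cells/well for 24 h (5% CO2, 37 °C); non-adherent cells washed off with RPMI 1640, 10% FBS, gentamicin 25 µg/mL. Adherent cells given compound (1.0, 10.0, 100 µg/mL) in triplicate for 48 h. Medium was the live control, 3% tween 20 the dead control. MTT for 4 h, DMSO solubilization, absorbance at 540 nm, % viability.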

[3] = Cytotoxicity against mouse J774 cells assessed as cell viability at 150 ug/ml after 48 hrs by MTT assay; type: cell-based; details: read-out: Activity
[4] = Cytotoxicity against Mycobacterium bovis Bacillus Calmette-Guerin infected mouse J774 cells assessed as cell viability at 50 ug/ml after 48 hrs by MTT assay; type: cell-based; details: read-out: Activity
[5] = Cytotoxicity against Mycobacterium bovis Bacillus Calmette-Guerin infected mouse J774 cells assessed as cell viability at 100 ug/ml after 48 hrs by MTT assay; type: cell-based; details: read-out: Activity
Method in brief: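 J774 macrophages seeded at 2.5 × 10^6 cells/well for 24 h (5% CO2, 37 °C); non-adherent cells washed off with RPMI 1640, 10% FBS, gentamicin 25 µg/mL. Adherent cells infected with BCG (2.5 × 10^6 UFC/well), then given compound (1.0, 10.0, 100 µg/mL) in triplicate for 48 h. Medium was the live control, 3% tween 20 the dead control. MTT for 4 h, DMSO solubilization, A540, % viability.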

[6] = Cytotoxicity against Mycobacterium bovis Bacillus Calmette-Guerin infected mouse J774 cells assessed as cell viability at 150 ug/ml after 48 hrs by MTT assay; type: cell-based; details: read-out: Activity
[7] = system: Mycobacterium tuberculosis; test: Antimycobacterial activity against Mycobacterium tuberculosis H37Rv ATCC 27294 after 5 days by microplate Alamar blue assay; type: functional; details: H37Rv ATCC 27294, 120 h
Method in brief: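 M. tuberculosis ATCC 27294 in Middlebrook 7H9 broth with compounds serially diluted on the plate (final 0.01–100 µg/mL). Incubated at 37 °C for five days, then a 1:1 Alamar Blue/10% tween 80 mix was added for 24 h. Blue read as no growth, pink as growth. MIC is the lowest concentration preventing the blue-to-pink change.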

| Compound | viability at 48 h, 50 ug/ml [1] [%] | viability at 48 h, 100 ug/ml [2] [%] | viability at 48 h, 150 ug/ml [3] [%] | viability at 48 h, 50 ug/ml [4] [%] | viability at 48 h, 100 ug/ml [5] [%] | viability at 48 h, 150 ug/ml [6] [%] | MIC [7] [µg/mL] |
| --- | --- | --- | --- | --- | --- | --- | --- |
| O=C(N/N=C/c1ccc(Cl)cc1)c1cnccn1 | 83 | 64 | 56 |  |  |  |  |
| N#Cc1ccccc1/C=N/NC(=O)c1cnccn1 | 92 | 75 | 70 | 80 | 73 | 75 |  |
| NC(=O)c1cnccn1 [PYRAZINAMIDE] | 100 | 100 | 100 | 92 | 87 | 67 | > 100 |
| O=C(N/N=C/c1cccc(F)c1)c1cnccn1 | 49 | 46 | 40 |  |  |  |  |
| O=C(N/N=C/c1ccc(F)cc1)c1cnccn1 | 78 | 69 | 71 |  |  |  |  |
| COc1cccc(/C=N/NC(=O)c2cnccn2)c1 | 100 | 100 | 97 | 100 | 98 | 87 | > 100 |
| O=C(N/N=C/c1ccccc1Cl)c1cnccn1 | 70 | 66 | 69 |  |  |  |  |
| CN(C)c1ccc(/C=N/NC(=O)c2cnccn2)cc1 | 93 | 87 | 89 | 80 | 73 | 71 |  |
| N#Cc1ccc(/C=N/NC(=O)c2cnccn2)cc1 | 100 | 100 | 100 | 100 | 98 | 100 | > 100 |
| O=C(N/N=C/c1ccccc1[N+](=O)[O-])c1cnccn1 | 90 | 59 | 46 | 100 | 94 | 88 | 50 (≈ 184 µM) |
| COc1ccc(/C=N/NC(=O)c2cnccn2)cc1 | 74 | 55 | 55 |  |  |  |  |
| COc1ccccc1/C=N/NC(=O)c1cnccn1 | 97 | 100 | 97 | 87 | 54 | 56 |  |
| O=C(N/N=C/c1cccc(Cl)c1)c1cnccn1 | 100 | 100 | 100 | 100 | 96 | 94 | 50 (≈ 192 µM) |
| O=C(N/N=C/c1ccccc1F)c1cnccn1 | 100 | 100 | 81 | 100 | 80 | 88 | 100 (≈ 409 µM) |
| O=C(N/N=C/c1ccccc1)c1cnccn1 | 100 | 75 | 100 | 100 | 88 | 80 | > 100 |
| O=C(N/N=C/c1ccc(Br)cc1)c1cnccn1 | 100 | 100 | 94 | 52 | 56 | 54 |  |
| CCOc1cccc(/C=N/NC(=O)c2cnccn2)c1 | 74 | 71 | 69 |  |  |  |  |
| O=C(N/N=C/c1cccc(O)c1)c1cnccn1 | 100 | 100 | 88 | 73 | 64 | 57 |  |
| O=C(N/N=C/c1ccccc1O)c1cnccn1 | 1 | 0.3 | 0 |  |  |  |  |
| O=C(N/N=C/c1cccc(Br)c1)c1cnccn1 | 100 | 100 | 93 | 87 | 96 | 56 |  |
| O=C(N/N=C/c1ccc(O)cc1)c1cnccn1 | 100 | 81 | 80 | 100 | 72 | 91 |  |
| CCOc1ccc(/C=N/NC(=O)c2cnccn2)cc1 | 100 | 98 | 100 | 90 | 85 | 88 | > 100 |
| O=C(N/N=C/c1cccc([N+](=O)[O-])c1)c1cnccn1 | 100 | 85 | 76 | 92 | 92 | 72 | 100 (≈ 369 µM) |
| O=C(N/N=C/c1ccc([N+](=O)[O-])cc1)c1cnccn1 | 50 | 44 | 44 |  |  |  |  |
| N#Cc1cccc(/C=N/NC(=O)c2cnccn2)c1 | 100 | 100 | 100 | 100 | 98 | 89 | 50 (≈ 199 µM) |
| O=C(N/N=C/c1ccccc1Br)c1cnccn1 | 98 | 100 | 91 | 73 | 64 | 52 |  |
| CCN(CC)c1ccc(/C=N/NC(=O)c2cnccn2)cc1 | 97 | 92 | 93 | 85 | 84 | 78 |  |
